Source: ChEMBL document CHEMBL3352639, “Synthesis and biological evaluation of thienopyrimidine derivatives as GPR119 agonists” (Bioorg Med Chem Lett, 2014)
Values belong to the compound of their own block, whether it stands above or below them. The source made the active and inactive calls. No cut-off for these calls is given here.

Assays:
[1] = molecular target: T1, Glucose-dependent insulinotropic receptor (Homo sapiens) (UniProt Q8TDV5); experiment: Activation of human GPR119 expressed in CHO-K1 cells at 1 uM after 24 hrs by CRE-luciferase assay relative to GSK1292263; assay type: functional, cell-based
T1 sequence (whole entry): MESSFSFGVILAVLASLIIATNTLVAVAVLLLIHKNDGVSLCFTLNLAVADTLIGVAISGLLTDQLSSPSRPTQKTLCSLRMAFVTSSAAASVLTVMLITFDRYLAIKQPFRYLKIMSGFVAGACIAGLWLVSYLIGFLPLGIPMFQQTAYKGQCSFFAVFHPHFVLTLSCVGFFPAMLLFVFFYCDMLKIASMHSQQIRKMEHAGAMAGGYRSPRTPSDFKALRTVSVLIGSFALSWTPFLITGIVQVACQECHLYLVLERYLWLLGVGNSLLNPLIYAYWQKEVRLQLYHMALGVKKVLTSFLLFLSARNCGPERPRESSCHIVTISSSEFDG

[2] = molecular target: T2, Glucose-dependent insulinotropic receptor (Homo sapiens, UniProt Q8TDV5); experiment: Agonist activity at human GPR119 expressed in CHO-K1 cells after 24 hrs by CRE-luciferase assay; assay type: functional, cell-based
T2 sequence (Q8TDV5 whole entry): T1 sequence (whole entry)

[3] = molecular target: hERG (KCNH2) (Homo sapiens, UniProt Q12809); experiment: Inhibition of human ERG at 10 uM
Outline: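 hERG liability was assessed in a binding-assay format, reported as percent inhibition with the compound at 10 μM.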

[4] = test system: HFL1; experiment: Cytotoxicity against human HFL1 cells; assay type: cell-based
[5] = test system: L929; experiment: Cytotoxicity against mouse L929 cells; assay type: cell-based
[6] = test system: Beta-TC6; experiment: Increase in glucose-stimulated insulin release in mouse BetaTC6 cells after 1 hr by ELISA; assay type: functional, cell-based
Outline: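 GSIS was measured in the TC-6 pancreatic beta-cell line exposed to compound over 10 nM to 100 nM, with insulin secretion read under glucose stimulation.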

[7] = Cytotoxicity against chinese hamster CHOK1 cells; assay type: cell-based; settings: Cricetulus griseus, CHO-K1
[8] = Metabolic stability in rat liver microsomes assessed as compound remaining at 1 uM after 30 mins by LC/MS/MS analysis; assay type: ADME; settings: read-out: Stability
[9] = molecular target: T3, Cytochrome P450 1A2 (Homo sapiens, UniProt P05177); experiment: Inhibition of CYP1A2 (unknown origin); assay type: ADME
T3 sequence (P05177 whole entry): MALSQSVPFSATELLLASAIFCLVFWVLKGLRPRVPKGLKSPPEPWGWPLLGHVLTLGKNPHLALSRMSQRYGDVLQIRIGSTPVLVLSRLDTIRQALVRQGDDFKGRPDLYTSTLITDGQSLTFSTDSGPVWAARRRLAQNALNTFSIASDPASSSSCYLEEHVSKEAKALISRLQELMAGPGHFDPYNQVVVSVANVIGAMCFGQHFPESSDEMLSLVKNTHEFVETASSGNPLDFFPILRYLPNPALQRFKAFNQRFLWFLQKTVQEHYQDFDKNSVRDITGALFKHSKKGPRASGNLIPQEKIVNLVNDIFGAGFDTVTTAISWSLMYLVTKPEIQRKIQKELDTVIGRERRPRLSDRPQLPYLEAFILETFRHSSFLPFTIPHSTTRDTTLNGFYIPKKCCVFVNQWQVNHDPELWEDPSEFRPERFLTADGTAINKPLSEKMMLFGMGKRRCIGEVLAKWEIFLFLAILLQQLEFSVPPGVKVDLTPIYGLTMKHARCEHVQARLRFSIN

[10] = molecular target: T3, Cytochrome P450 1A2; experiment: Induction of CYP1A2 (unknown origin); assay type: ADME
[11] = molecular target: T4, Cytochrome P450 2C9 (Homo sapiens, UniProt P11712); experiment: Inhibition of CYP2C9 (unknown origin); assay type: ADME
[12] = molecular target: T5, Cytochrome P450 2B6 (Homo sapiens, UniProt P20813); experiment: Inhibition of CYP2B6 (unknown origin); assay type: ADME
T5 sequence (P20813 whole entry): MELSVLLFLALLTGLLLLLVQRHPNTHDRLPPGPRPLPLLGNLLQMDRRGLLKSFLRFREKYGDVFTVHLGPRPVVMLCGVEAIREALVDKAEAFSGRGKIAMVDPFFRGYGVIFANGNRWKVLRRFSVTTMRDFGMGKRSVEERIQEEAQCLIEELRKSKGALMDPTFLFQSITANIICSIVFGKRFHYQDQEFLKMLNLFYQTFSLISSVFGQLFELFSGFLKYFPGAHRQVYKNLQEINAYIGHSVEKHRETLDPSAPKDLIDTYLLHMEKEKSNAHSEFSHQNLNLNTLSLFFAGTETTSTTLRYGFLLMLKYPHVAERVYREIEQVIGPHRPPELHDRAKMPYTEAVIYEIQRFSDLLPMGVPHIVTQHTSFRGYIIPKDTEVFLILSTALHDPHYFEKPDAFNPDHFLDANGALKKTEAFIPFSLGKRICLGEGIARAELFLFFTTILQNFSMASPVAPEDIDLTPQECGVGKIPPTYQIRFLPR

[13] = molecular target: T4, Cytochrome P450 2C9; experiment: Induction of CYP2C9 (unknown origin); assay type: ADME
[14] = molecular target: T5, Cytochrome P450 2B6; experiment: Induction of CYP2B6 (unknown origin); assay type: ADME
[15] = test system: Mus musculus; experiment: Antidiabetic activity in C57BL/6 mouse assessed as reduction in plasma glucose AUC at 15 mg/kg by OGTT; assay type: functional, organism-based; parameters: dose 15 mg/kg
Outline: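 OGTT in normal mice, n = 7 per group. Plasma glucose was followed over the test, and efficacy was taken as the AUC of glucose concentration. Data are given as means ± SEM.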

[16] = molecular target: T6, Cytochrome P450 3A4 (Homo sapiens, UniProt P08684); experiment: Induction of CYP3A4 (unknown origin); assay type: ADME
[17] = Cytotoxicity against mouse NIH/3T3 cells; assay type: cell-based; settings: NIH3T3
[18] = molecular target: Cytochrome P450 2C19 (Homo sapiens, UniProt P33261); experiment: Inhibition of CYP2C19 (unknown origin); assay type: ADME
[19] = molecular target: Cytochrome P450 2D6 (Homo sapiens, UniProt P10635); experiment: Inhibition of CYP2D6 (unknown origin); assay type: ADME
[20] = Metabolic stability in human liver microsomes assessed as compound remaining at 1 uM after 30 mins by LC/MS/MS analysis; assay type: ADME; settings: read-out: Stability
[21] = molecular target: T6, Cytochrome P450 3A4; experiment: Inhibition of CYP3A4 (unknown origin); assay type: ADME
[22] = molecular target: T7, Cytochrome P450 2A6 (Homo sapiens, UniProt P11509); experiment: Inhibition of CYP2A6 (unknown origin); assay type: ADME
T7 sequence (P11509 whole entry): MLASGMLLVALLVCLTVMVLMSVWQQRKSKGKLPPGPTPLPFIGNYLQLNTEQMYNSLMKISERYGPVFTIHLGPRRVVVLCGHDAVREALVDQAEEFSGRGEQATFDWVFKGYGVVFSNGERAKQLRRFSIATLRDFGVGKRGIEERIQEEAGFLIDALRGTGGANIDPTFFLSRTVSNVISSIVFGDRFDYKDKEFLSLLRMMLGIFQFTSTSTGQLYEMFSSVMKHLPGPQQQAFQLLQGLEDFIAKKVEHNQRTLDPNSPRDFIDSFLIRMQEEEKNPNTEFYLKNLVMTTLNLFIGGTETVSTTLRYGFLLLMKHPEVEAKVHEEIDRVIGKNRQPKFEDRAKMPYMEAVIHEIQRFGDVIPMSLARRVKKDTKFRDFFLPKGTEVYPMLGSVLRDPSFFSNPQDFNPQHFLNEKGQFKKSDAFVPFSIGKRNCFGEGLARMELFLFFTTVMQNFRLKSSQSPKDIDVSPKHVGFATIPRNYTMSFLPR

[23] = molecular target: Cytochrome P450 2E1 (Homo sapiens, UniProt P05181); experiment: Induction of CYP2E1 (unknown origin); assay type: ADME
Cytochrome P450 2E1, sequence (P05181 whole entry): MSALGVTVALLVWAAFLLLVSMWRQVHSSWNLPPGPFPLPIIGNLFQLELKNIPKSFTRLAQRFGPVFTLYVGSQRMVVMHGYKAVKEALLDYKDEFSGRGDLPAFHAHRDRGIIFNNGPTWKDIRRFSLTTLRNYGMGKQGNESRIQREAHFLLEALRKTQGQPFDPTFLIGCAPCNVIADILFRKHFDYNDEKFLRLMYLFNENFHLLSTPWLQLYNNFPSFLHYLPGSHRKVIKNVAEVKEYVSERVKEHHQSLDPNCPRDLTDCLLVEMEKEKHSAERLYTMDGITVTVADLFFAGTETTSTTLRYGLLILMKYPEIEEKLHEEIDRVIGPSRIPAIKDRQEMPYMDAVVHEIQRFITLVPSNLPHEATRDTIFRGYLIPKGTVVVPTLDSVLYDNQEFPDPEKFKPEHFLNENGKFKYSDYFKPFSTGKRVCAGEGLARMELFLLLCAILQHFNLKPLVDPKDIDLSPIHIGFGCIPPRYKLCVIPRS

T4 sequence (P11712 whole entry): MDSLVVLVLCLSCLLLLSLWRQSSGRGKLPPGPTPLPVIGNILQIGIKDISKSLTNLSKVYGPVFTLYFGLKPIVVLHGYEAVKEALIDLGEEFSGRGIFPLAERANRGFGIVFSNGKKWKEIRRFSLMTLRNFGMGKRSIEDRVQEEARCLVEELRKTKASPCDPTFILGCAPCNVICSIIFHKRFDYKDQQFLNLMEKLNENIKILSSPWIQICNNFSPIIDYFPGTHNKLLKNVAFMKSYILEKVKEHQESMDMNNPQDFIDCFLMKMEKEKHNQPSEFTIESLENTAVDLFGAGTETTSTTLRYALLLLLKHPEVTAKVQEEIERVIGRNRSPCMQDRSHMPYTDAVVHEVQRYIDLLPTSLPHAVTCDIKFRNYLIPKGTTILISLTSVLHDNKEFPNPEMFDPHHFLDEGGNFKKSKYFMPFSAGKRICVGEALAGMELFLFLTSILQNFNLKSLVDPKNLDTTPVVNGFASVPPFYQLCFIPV
T6 sequence (P08684 whole entry): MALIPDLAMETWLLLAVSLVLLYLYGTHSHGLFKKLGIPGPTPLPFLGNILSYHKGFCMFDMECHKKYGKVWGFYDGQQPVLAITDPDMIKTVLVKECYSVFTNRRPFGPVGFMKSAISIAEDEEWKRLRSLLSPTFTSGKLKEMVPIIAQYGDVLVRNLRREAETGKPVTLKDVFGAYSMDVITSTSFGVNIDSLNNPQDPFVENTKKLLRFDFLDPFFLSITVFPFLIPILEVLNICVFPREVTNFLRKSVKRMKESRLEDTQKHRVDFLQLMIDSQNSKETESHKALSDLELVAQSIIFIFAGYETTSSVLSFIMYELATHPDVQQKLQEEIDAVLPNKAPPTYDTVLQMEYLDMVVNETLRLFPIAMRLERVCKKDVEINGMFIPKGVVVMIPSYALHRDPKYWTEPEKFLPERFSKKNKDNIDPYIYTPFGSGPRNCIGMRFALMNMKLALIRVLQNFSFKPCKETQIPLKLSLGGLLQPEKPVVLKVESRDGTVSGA
Cytochrome P450 2C19, sequence (P33261 whole entry): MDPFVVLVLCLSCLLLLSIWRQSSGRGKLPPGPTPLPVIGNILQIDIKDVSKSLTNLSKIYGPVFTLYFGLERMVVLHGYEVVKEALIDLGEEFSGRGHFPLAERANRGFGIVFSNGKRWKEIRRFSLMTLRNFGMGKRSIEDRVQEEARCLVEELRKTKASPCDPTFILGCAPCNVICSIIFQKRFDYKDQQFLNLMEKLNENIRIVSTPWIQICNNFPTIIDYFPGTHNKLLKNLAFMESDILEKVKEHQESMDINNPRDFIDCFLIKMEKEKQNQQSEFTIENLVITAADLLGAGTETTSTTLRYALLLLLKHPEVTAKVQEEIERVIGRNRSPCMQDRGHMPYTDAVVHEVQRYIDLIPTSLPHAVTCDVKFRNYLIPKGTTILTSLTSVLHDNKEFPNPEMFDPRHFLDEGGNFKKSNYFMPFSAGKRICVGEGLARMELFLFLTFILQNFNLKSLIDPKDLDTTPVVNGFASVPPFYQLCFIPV
Cytochrome P450 2D6, sequence (P10635 whole entry): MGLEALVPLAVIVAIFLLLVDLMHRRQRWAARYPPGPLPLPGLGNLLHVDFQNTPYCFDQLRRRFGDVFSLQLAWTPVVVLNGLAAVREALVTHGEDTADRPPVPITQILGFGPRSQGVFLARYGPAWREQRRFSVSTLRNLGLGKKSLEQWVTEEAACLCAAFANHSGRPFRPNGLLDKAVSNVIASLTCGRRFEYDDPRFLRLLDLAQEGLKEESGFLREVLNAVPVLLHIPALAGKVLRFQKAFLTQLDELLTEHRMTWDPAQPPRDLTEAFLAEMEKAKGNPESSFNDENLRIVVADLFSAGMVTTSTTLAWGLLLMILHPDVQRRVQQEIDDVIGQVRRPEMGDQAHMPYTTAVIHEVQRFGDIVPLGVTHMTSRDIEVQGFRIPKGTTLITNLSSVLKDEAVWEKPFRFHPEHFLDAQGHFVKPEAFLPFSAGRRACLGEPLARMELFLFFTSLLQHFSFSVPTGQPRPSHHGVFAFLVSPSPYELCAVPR
hERG (KCNH2), sequence (Q12809 whole entry): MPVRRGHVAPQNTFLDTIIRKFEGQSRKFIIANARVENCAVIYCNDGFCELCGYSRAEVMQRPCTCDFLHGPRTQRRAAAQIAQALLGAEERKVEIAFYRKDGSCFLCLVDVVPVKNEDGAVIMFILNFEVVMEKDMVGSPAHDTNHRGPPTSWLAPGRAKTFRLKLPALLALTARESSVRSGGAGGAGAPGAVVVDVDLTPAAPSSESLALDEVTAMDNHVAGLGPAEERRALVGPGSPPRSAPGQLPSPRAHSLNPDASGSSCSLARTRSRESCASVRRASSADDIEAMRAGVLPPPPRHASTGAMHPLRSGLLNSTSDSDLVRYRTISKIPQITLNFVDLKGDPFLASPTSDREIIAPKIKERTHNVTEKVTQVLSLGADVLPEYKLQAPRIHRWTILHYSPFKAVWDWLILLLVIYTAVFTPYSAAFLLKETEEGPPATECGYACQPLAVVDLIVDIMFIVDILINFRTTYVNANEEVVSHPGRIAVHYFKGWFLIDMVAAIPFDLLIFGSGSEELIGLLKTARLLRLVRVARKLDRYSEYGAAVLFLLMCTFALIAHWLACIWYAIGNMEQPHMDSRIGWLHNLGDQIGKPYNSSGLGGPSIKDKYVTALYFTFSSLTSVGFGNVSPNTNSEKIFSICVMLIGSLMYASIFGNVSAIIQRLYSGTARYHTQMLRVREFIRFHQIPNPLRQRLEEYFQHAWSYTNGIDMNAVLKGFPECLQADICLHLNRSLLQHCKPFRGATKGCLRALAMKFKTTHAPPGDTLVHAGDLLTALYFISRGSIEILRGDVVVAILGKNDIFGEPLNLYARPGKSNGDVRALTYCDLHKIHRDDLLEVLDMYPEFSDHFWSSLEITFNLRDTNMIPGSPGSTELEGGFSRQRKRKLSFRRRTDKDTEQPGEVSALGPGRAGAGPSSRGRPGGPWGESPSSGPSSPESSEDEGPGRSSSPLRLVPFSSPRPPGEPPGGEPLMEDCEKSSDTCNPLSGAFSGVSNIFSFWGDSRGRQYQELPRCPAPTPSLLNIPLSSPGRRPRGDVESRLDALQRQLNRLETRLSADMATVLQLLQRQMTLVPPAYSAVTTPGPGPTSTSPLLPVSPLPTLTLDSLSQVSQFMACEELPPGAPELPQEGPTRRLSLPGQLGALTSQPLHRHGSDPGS

Activity [1]: 49%
SMILES: CC(C)NC(=O)N1CCC(N(C)c2ncnc3cc(-c4ccc(S(C)(=O)=O)cc4)sc23)CC1

Activity [1]: 72% | EC50 [2]: 173 nM
SMILES: CN(c1ncnc2cc(-c3ccc(S(C)(=O)=O)cc3)sc12)C1CCN(C(=O)C2CC2)CC1

Activity [1]: 67% | EC50 [2]: 82 nM
SMILES: CC(C)OC(=O)N1CCC(N(C)c2ncnc3cc(-c4ccc(S(C)(=O)=O)cc4)sc23)CC1

Activity [1]: 70% | EC50 [2]: 1200 nM
SMILES: CC(C)S(=O)(=O)N1CCC(N(C)c2ncnc3cc(-c4ccc(S(C)(=O)=O)cc4)sc23)CC1

The next lines start with the compound.

SMILES: CC(C)(C)OC(=O)N1CCC(Oc2ncnc3cc(-c4ccc(S(C)(=O)=O)cc4)sc23)CC1
Activity [1]: 64% | EC50 [2]: 100 nM

SMILES: CCc1cnc(N2CCC(Oc3ncnc4cc(-c5ccc(S(C)(=O)=O)cc5)sc34)CC2)nc1
Activity [1]: 75% | EC50 [2]: 240 nM

SMILES: CCN(c1ncnc2cc(-c3ccc(S(C)(=O)=O)cc3F)sc12)C1CCN(C(=O)OC(C)(C)C)CC1
Activity [1]: 45%

SMILES: CN(c1ncnc2cc(-c3ccc(S(C)(=O)=O)cc3F)sc12)C1CCN(C(=O)OC2(C)CC2)CC1
Activity [1]: 105% | EC50 [2]: 26 nM

SMILES: CN(c1ncnc2cc(-c3ccc(S(C)(=O)=O)cc3F)sc12)C1CCN(C(=O)C2CC2)CC1
Activity [1]: 65%

SMILES: CN(c1ncnc2cc(-c3ccc(S(C)(=O)=O)cc3F)sc12)C1CCN(C(=O)OC(C)(C)C)CC1
inhibition at 10 µM [3]: 13% | IC50 [4]: > 100000 nM | Activity [1]: 94% | IC50 [5]: 65800 nM | Activity [6]: Dose-dependent effect | IC50 [7]: 53400 nM | remaining at 0.5 h, 1 µM [8]: > 95% | inhibition (INH) [9]: Not Active | EC50 [2]: 3 nM | Activity [10]: Not Active | IC50 [11]: 76800 nM | inhibition (INH) [12]: Not Active | Activity [13]: Not Active | Activity [14]: Not Active | Activity [15]: Active | Activity [16]: Not Active | IC50 [17]: 49800 nM | inhibition (INH) [18]: Not Active | inhibition (INH) [19]: Not Active | remaining at 0.5 h, 1 µM [20]: > 95% | inhibition (INH) [21]: Not Active | inhibition (INH) [22]: Not Active | Activity [23]: Not Active

SMILES: CCc1cnc(N2CCC(Nc3ncnc4cc(-c5ccc(S(C)(=O)=O)cc5)sc34)CC2)nc1
Activity [1]: 49%
